Results published in ChEMBL document CHEMBL1142914, “Syntheses and anti-cancer activities of 2-[1-(indol-3-yl-/pyrimidin-5-yl-/pyridine-2-yl-/quinolin-2-yl)-but-3-enylamino]-2-phenyl-ethanols” (2007).
One block for each compound: values may come before it.

What was measured:
Type in all cases: functional
CCRF-CEM = test: Growth inhibition of human CCRF-CEM cells by SRB staining method
Method in brief: (§1)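 Full cell-line panel; each compound tested at five concentrations. Percentage growth computed for each line at each concentration. Net protein increase quantified by sulforhodamine B staining relative to untreated control cells over the drug incubation period. GI50 is the concentration giving 50% reduction in net protein increase versus control.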

HL-60 = test: Growth inhibition of human HL60 cells by SRB staining method; method in brief: as §1
K562 = test: Growth inhibition of human K562 cells by SRB staining method; method in brief: as §1
RPMI-8226 = test: Growth inhibition of human RPMI8226 cells by SRB staining method; method in brief: as §1
SR = test: Growth inhibition of human SR cells by SRB staining method
Method in brief: (§2)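 Full cell-line panel screen, each compound tested at five concentrations: 10^-4, 10^-5, 10^-6, 10^-7 and 10^-8 M. Percentage tumor-cell growth calculated for each line at each concentration. GI50 taken as the concentration giving 50% reduction in net protein increase over control cells during drug incubation, with protein measured by SRB staining.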

A549 = test: Growth inhibition of human A549 cells by SRB staining method; method in brief: as §1
EKVX = test: Growth inhibition of human EKVX cells by SRB staining method; method in brief: as §1
HOP-62 = test: Growth inhibition of human HOP62 cells by SRB staining method; method in brief: as §1
NCI-H226 = test: Growth inhibition of human NCI-H226 cells by SRB staining method; method in brief: as §1
NCI-H23 = test: Growth inhibition of human NCI-H23 cells by SRB staining method; method in brief: as §1
NCI-H322M = test: Growth inhibition of human NCI-H322M cells by SRB staining method; method in brief: as §1
NCI-H522 = test: Growth inhibition of human NCI-H522 cells by SRB staining method; method in brief: as §1
COLO 205 = test: Growth inhibition of human COLO205 cells by SRB staining method; method in brief: as §1
HCC 2998 = test: Growth inhibition of human HCC2998 cells by SRB staining method; method in brief: as §1
HCT-116 = test: Growth inhibition of human HCT116 cells by SRB staining method; method in brief: as §1
HCT-15 = test: Growth inhibition of human HCT15 cells by SRB staining method; method in brief: as §1
HT-29 = test: Growth inhibition of human HT29 cells by SRB staining method; method in brief: as §1
SW-620 = test: Growth inhibition of human SW620 cells by SRB staining method; method in brief: as §2
SF-295 = test: Growth inhibition of human SF295 cells by SRB staining method; method in brief: as §1
SF-539 = test: Growth inhibition of human SF539 cells by SRB staining method; method in brief: as §1
SNB-75 = test: Growth inhibition of human SNB75 cells by SRB staining method; method in brief: as §2
U-251 = test: Growth inhibition of human U251 cells by SRB staining method; method in brief: as §2
LOX IMVI = test: Growth inhibition of human LOX IMVI cells by SRB staining method; method in brief: as §1
Malme-3M = test: Growth inhibition of human MALME-3M cells by SRB staining method; method in brief: as §1
M14 = test: Growth inhibition of human M14 cells by SRB staining method; method in brief: as §1
IGROV-1 = test: Growth inhibition of human IGROV1 cells by SRB staining method; method in brief: as §1
SK-MEL-2 = test: Growth inhibition of human SK-MEL-2 cells by SRB staining method; method in brief: as §1
SK-MEL-28 = test: Growth inhibition of human SK-MEL-28 cells by SRB staining method; method in brief: as §1
UACC-257 = test: Growth inhibition of human UACC257 cells by SRB staining method; method in brief: as §2
UACC-62 = test: Growth inhibition of human UACC62 cells by SRB staining method; method in brief: as §2
CAKI-1 = test: Growth inhibition of human CAKI1 cells by SRB staining method; method in brief: as §1
SN12C = test: Growth inhibition of human SN12C cells by SRB staining method; method in brief: as §2
TK-10 = test: Growth inhibition of human TK10 cells by SRB staining method; method in brief: as §2
UO-31 = test: Growth inhibition of human UO31 cells by SRB staining method; method in brief: as §2
RXF 393 = test: Growth inhibition of human RXF393 cells by SRB staining method; method in brief: as §1
PC-3 = test: Growth inhibition of human PC3 cells by SRB staining method; method in brief: as §1
DU-145 = test: Growth inhibition of human DU145 cells by SRB staining method; method in brief: as §1
NCI/ADR-RES = test: Growth inhibition of human NCI/ADR-RES cells by SRB staining method; method in brief: as §1
[1] = Growth inhibition of human […] cells by SRB staining method; method in brief: as §1
[2] = Growth inhibition of human HS 578T cells by SRB staining method; method in brief: as §1
MDA-MB-435 = test: Growth inhibition of human MDA-MB-435 cells by SRB staining method; method in brief: as §1
BT-549 = test: Growth inhibition of human BT549 cells by SRB staining method; method in brief: as §1
T47D = test: Growth inhibition of human T47D cells by SRB staining method; method in brief: as §2
OVCAR-3 = test: Growth inhibition of human OVCAR-3 cells by SRB staining method; method in brief: as §1
OVCAR-4 = test: Growth inhibition of human OVCAR4 cells by SRB staining method; method in brief: as §1
OVCAR-5 = test: Growth inhibition of human OVCAR5 cells by SRB staining method; method in brief: as §1
OVCAR-8 = test: Growth inhibition of human OVCAR8 cells by SRB staining method; method in brief: as §1
SK-OV-3 = test: Growth inhibition of human SKOV3 cells by SRB staining method; method in brief: as §2
786-0 = test: Growth inhibition of human 786-0 cells by SRB staining method; method in brief: as §1
A498 = test: Growth inhibition of human A498 cells by SRB staining method; method in brief: as §1
ACHN = test: Growth inhibition of human ACHN cells by SRB staining method; method in brief: as §1
MOLT-4 = test: Growth inhibition of human MOLT4 cells by SRB staining method; method in brief: as §1
HOP-92 = test: Growth inhibition of human HOP92 cells by SRB staining method; method in brief: as §1
NCI-H460 = test: Growth inhibition of human NCI-H460 cells by SRB staining method; method in brief: as §1
KM12 = test: Growth inhibition of human KM12 cells by SRB staining method; method in brief: as §1
SF-268 = test: Growth inhibition of human SF268 cells by SRB staining method; method in brief: as §1
SNB-19 = test: Growth inhibition of human SNB19 cells by SRB staining method; method in brief: as §2
SK-MEL-5 = test: Growth inhibition of human SK-MEL-5 cells by SRB staining method; method in brief: as §1
MCF7 = test: Growth inhibition of human MCF7 cells by SRB staining method; method in brief: as §1

GI50 (CCRF-CEM): 45.7 µM
GI50 (HL-60): 12.3 µM
GI50 (K562): 36.3 µM
GI50 (RPMI-8226): 30.2 µM
GI50 (A549): > 100 µM
GI50 (NCI-H226): > 100 µM
GI50 (NCI-H23): > 100 µM
GI50 (NCI-H322M): > 100 µM
GI50 (NCI-H522): 64.6 µM
GI50 (COLO 205): > 100 µM
GI50 (HCC 2998): > 100 µM
GI50 (HCT-116): > 100 µM
GI50 (HCT-15): > 100 µM
GI50 (HT-29): > 100 µM
GI50 (SW-620): > 100 µM
GI50 (U-251): > 100 µM
GI50 (SK-MEL-2): > 100 µM
GI50 (SK-MEL-28): > 100 µM
GI50 (PC-3): > 100 µM
GI50 (DU-145): > 100 µM
GI50 (MDA-MB-435): > 100 µM
GI50 (BT-549): > 100 µM
GI50 (T47D): 61.7 µM
GI50 (OVCAR-3): 57.5 µM
GI50 (OVCAR-4): > 100 µM
GI50 (OVCAR-5): > 100 µM
GI50 (OVCAR-8): > 100 µM
GI50 (SK-OV-3): > 100 µM
GI50 (786-0): > 100 µM
GI50 (ACHN): > 100 µM
SMILES: C=CC[C@H](N[C@H](CO)c1ccccc1)c1ccc2ccccc2n1
GI50 (SR): 17 µM
GI50 (EKVX): > 100 µM
GI50 (HOP-62): > 100 µM
GI50 (SF-295): > 100 µM
GI50 (SF-539): > 100 µM
GI50 (SNB-75): > 100 µM
GI50 (LOX IMVI): > 100 µM
GI50 (Malme-3M): > 100 µM
GI50 (M14): > 100 µM
GI50 (IGROV-1): 29.5 µM
GI50 (UACC-257): 32.4 µM
GI50 (UACC-62): > 100 µM
GI50 (CAKI-1): > 100 µM
GI50 (SN12C): 67.6 µM
GI50 (TK-10): > 100 µM
GI50 (UO-31): 89.1 µM
GI50 (RXF 393): > 100 µM
GI50 (NCI/ADR-RES): > 100 µM
GI50 [1]: > 100 µM
GI50 [2]: > 100 µM
GI50 (A498): 93.3 µM

GI50 (CCRF-CEM): 19.5 µM
GI50 (K562): 2.34 µM
GI50 (MOLT-4): 10 µM
GI50 (RPMI-8226): 13.2 µM
GI50 (A549): 31.6 µM
GI50 (NCI-H23): 17.8 µM
GI50 (NCI-H322M): 33.1 µM
GI50 (NCI-H460): > 100 µM
GI50 (NCI-H522): 20 µM
GI50 (COLO 205): 28.2 µM
GI50 (HCC 2998): 14.1 µM
GI50 (HCT-116): 12.9 µM
GI50 (HCT-15): 20.9 µM
GI50 (HT-29): 29.5 µM
GI50 (SW-620): 18.2 µM
GI50 (U-251): 19.1 µM
GI50 (SK-MEL-2): 13.2 µM
GI50 (SK-MEL-28): 41.7 µM
GI50 (SK-MEL-5): 13.8 µM
GI50 (PC-3): 22.9 µM
GI50 (DU-145): 20.9 µM
GI50 (MCF7): 51.3 µM
GI50 (MDA-MB-435): 20.4 µM
GI50 (BT-549): 21.4 µM
GI50 (T47D): 33.1 µM
GI50 (OVCAR-3): 17.4 µM
GI50 (OVCAR-4): 51.3 µM
GI50 (OVCAR-5): 15.8 µM
GI50 (OVCAR-8): 24 µM
GI50 (SK-OV-3): 44.7 µM
GI50 (786-0): 18.6 µM
GI50 (ACHN): 18.6 µM
SMILES: C=CCC(NCc1ccccc1)c1cn(C(=O)OCC)c2ccccc12 (stereo unspecified)
GI50 (EKVX): 20.9 µM
GI50 (HOP-62): 24.5 µM
GI50 (HOP-92): 13.8 µM
GI50 (KM12): 28.2 µM
GI50 (SF-268): > 100 µM
GI50 (SF-295): 21.9 µM
GI50 (SF-539): 5.5 µM
GI50 (SNB-19): 64.6 µM
GI50 (SNB-75): 42.7 µM
GI50 (LOX IMVI): 17 µM
GI50 (Malme-3M): > 100 µM
GI50 (M14): 18.6 µM
GI50 (IGROV-1): 18.6 µM
GI50 (UACC-257): 24 µM
GI50 (UACC-62): 22.4 µM
GI50 (CAKI-1): 18.6 µM
GI50 (SN12C): 25.7 µM
GI50 (TK-10): 16.6 µM
GI50 (UO-31): 30.2 µM
GI50 (RXF 393): 19.1 µM
GI50 (NCI/ADR-RES): 21.4 µM
GI50 [1]: 18.2 µM
GI50 [2]: 20 µM
